According to ChEMBL document CHEMBL3112533, “Synthesis of novel, peptidic kinase inhibitors with cytostatic/cytotoxic activity” (Bioorg Med Chem, 2014):
Active and inactive are the calls of the source. No cut-off for these calls is given here.

Experiments:
[1] = test system: NIH3T3; assay: Cytotoxicity against mouse NIH/3T3 cells by crystal violet assay; type: cell-based
How it was run: (§1)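 Parental NIH-3T3 fibroblasts and Ha-Ras-transfected RAS-3T3 cells were grown in DMEM with 10% FBS, […] and antibiotic-antimycotic at 37°C in 5% CO2. Growth retardation/cytotoxicity was read by crystal violet staining. Compounds came from 10 mM DMSO stocks.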

[2] = Cytotoxicity against mouse RAS-3T3 cells by crystal violet assay; type: functional, cell-based; conditions: NIH3T3; how it was run: as §1
[3] = biological target: Platelet-derived growth factor receptor beta (Homo sapiens) (UniProt P09619); assay: Inhibition of PDGFRbeta (unknown origin) at 10 uM
How it was run: (§2)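 ADP-Glo luminescent kinase assay. Inhibitor at 10 μM was preincubated with kinase (1 ng) for 10 min at 25°C. Substrate (10–60 μM) and ATP (25 μM) were then added and the mix incubated 1 h at 24°C. ADP-Glo reagent was added for 40 min, then detection reagent for 30 min, and luminescence was read. Activity is given as % of uninhibited kinase. Mean ± SD of 2 independent experiments.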

[4] = biological target: Serine/threonine-protein kinase pim-1 (Homo sapiens) (UniProt P11309); assay: Inhibition of PIM1 (unknown origin) at 10 uM; how it was run: as §2
[5] = test system: RAS-3T3; assay: Inhibition of MEK-mediated ERK1/2 phosphorylation in mouse RAS-3T3 cells at 40 uM by Western-blot analysis; type: cell-based
How it was run: (§3)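 RAS-3T3 cells were starved overnight in 2% FBS, then given 10% FBS medium with compound for 4 h. Cells were lysed in Triton X-100/Tris/EDTA/NaCl buffer with protease inhibitors. 50 μg of protein was run on 10% SDS-PAGE and blotted to nitrocellulose, with loading checked by Ponceau. Blots were probed with anti-pERK and anti-total ERK antibodies and detected by HRP chemiluminescence. Untreated cells were controls.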

[6] = biological target: TRAF2 and NCK-interacting protein kinase (Homo sapiens) (UniProt Q9UKE5); assay: Inhibition of TNIK (unknown origin) at 10 uM; how it was run: as §2
[7] = biological target: Tyrosine-protein kinase JAK2 (Homo sapiens) (UniProt O60674); assay: Inhibition of JAK2 (unknown origin) at 10 uM; how it was run: as §2
[8] = test system: RAS-3T3; assay: Inhibition of MEK-mediated ERK1/2 phosphorylation in mouse RAS-3T3 cells at 40 uM by ELISA; type: cell-based
How it was run: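 RAS-3T3 cells were pre-starved overnight in 2% FBS, then treated with compound in 10% FBS medium for 4 h. Lysates were assayed with a pERK1/2-specific sandwich ELISA and absorbance read at 405 nm. Untreated cells were controls.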

[9] = biological target: Tyrosine-protein kinase BTK (Homo sapiens) (UniProt Q06187); assay: Inhibition of BTK (unknown origin) at 10 uM; how it was run: as §2
[10] = biological target: Insulin-like growth factor 1 receptor (Homo sapiens) (UniProt P08069); assay: Inhibition of IGF1R (unknown origin) at 10 uM; how it was run: as §2
[11] = biological target: Fibroblast growth factor receptor 2 (Homo sapiens) (UniProt P21802); assay: Inhibition of FGFR2 (unknown origin) at 10 uM; how it was run: as §2
[12] = biological target: Mitogen-activated protein kinase 3 (Homo sapiens) (UniProt P27361); assay: Inhibition of activated ERK1 (unknown origin) using […] as substrate
How it was run: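 Activated pERK1 (20 ng) with MBP (20 μg) and compound at final 0.05–5 μM. Non-radioactive ATP at 0.2 μM. Residual ATP was measured by luciferase luminescence, and relative activity was derived from ATP consumption versus compound-free control. Mean ± SD from 3 independent experiments.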

[13] = biological target: Vascular endothelial growth factor receptor 2 (Homo sapiens) (UniProt P35968); assay: Inhibition of KDR (unknown origin) at 10 uM; how it was run: as §2
[14] = biological target: Receptor-type tyrosine-protein kinase FLT3 (Homo sapiens) (UniProt P36888); assay: Inhibition of FLT3 (unknown origin) at 10 uM; how it was run: as §2
[15] = biological target: T1, Tyrosine-protein kinase JAK3 (Homo sapiens) (UniProt P52333); assay: Inhibition of JAK3 (unknown origin) at 10 uM; how it was run: as §2
T1 sequence (whole entry): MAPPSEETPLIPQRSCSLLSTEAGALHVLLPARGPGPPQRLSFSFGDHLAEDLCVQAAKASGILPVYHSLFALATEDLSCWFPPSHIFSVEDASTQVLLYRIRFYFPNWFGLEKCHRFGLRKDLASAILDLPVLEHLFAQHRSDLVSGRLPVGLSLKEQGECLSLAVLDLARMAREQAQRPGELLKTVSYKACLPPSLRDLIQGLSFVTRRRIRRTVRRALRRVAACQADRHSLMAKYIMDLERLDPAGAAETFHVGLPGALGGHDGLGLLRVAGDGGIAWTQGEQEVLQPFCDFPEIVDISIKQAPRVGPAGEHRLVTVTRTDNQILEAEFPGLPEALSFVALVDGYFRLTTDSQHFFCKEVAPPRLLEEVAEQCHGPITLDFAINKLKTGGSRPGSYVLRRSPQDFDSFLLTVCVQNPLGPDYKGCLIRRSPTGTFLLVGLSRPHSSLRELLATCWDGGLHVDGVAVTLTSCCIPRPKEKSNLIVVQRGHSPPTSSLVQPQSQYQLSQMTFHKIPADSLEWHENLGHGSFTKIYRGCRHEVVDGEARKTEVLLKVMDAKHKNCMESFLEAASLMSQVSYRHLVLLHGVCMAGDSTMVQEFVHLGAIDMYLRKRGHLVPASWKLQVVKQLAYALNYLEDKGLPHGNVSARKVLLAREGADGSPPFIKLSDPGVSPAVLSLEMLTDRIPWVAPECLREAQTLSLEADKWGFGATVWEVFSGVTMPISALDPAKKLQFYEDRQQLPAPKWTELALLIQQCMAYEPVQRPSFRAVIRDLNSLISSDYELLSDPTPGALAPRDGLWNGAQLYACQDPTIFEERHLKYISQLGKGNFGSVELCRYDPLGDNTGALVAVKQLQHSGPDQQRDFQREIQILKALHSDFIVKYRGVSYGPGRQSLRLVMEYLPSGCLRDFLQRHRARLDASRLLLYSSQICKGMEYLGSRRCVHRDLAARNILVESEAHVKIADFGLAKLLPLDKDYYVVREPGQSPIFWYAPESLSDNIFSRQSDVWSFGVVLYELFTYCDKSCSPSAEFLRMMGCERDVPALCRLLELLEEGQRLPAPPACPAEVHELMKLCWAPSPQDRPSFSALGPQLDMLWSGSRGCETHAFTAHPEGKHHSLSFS

[16] = test system: RAS-3T3; assay: Inhibition of MEK in mouse RAS-3T3 cells assessed as effect on unphosphorylated ERK1/2 at 40 uM by Western-blot analysis; type: cell-based; how it was run: as §3
[17] = biological target: ALK tyrosine kinase receptor (Homo sapiens) (UniProt Q9UM73); assay: Inhibition of ALK (unknown origin) at 10 uM; how it was run: as §2
[18] = biological target: Epidermal growth factor receptor (Homo sapiens) (UniProt P00533); assay: Inhibition of EGFR (unknown origin) at 10 uM; how it was run: as §2
[19] = biological target: Mitogen-activated protein kinase 3 (Homo sapiens) (UniProt P27361); assay: Competitive inhibition of activated ERK1 (unknown origin) using […] as substrate
How it was run: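 Activated pERK1 (20 ng) with inhibitor held at 5 μM and MBP varied from 0.2 to 200 μg per reaction. Non-radioactive ATP at 0.2 μM. Remaining ATP was measured by luciferase luminescence, and activity was taken from ATP consumption. Controls lacked inhibitor but had matching MBP amounts. Mean ± SD from 3 independent experiments.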

[20] = biological target: T2, Aurora kinase A (Homo sapiens) (UniProt O14965); assay: Inhibition of aurora-A (unknown origin) at 10 uM; how it was run: as §2
T2 sequence (whole entry): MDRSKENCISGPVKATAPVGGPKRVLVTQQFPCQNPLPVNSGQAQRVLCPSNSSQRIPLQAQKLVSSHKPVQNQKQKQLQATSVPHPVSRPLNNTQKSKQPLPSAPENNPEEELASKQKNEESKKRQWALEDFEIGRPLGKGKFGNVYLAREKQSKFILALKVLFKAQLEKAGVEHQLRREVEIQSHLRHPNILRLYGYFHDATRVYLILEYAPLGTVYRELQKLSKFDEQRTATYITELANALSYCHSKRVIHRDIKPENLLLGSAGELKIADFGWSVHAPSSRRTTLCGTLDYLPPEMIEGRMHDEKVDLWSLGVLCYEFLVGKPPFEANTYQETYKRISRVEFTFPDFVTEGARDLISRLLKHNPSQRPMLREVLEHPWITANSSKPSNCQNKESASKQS

[21] = organism: Homo sapiens; assay: Inhibition of MEK/ERK1 (unknown origin) using MBP/[gamma-32P]ATP as substrate after 10 mins by scintillation counting
How it was run: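 Compound at 10–150 μM in MOPS pH 7.2 buffer with β-glycerophosphate, EGTA, orthovanadate and DTT. [γ-32P]ATP at 10 μCi/reaction, 10 min at 30°C. Phosphorylated MBP was captured on P81 paper and counted by scintillation. Run in quadruplicate and given as % of no-compound control.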

Sequence of Mitogen-activated protein kinase 3 (Homo sapiens) (P27361 whole entry): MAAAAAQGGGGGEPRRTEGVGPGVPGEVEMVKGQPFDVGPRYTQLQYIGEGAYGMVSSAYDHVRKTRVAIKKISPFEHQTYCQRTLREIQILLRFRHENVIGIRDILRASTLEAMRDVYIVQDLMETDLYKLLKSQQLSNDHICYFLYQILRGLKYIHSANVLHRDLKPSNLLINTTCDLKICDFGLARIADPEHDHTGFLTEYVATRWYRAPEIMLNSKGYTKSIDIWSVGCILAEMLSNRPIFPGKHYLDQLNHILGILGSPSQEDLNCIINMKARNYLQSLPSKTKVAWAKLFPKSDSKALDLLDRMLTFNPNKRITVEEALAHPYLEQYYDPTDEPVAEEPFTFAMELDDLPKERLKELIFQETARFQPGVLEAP
Sequence of Insulin-like growth factor 1 receptor (Homo sapiens) (P08069 31-736 limits assumed): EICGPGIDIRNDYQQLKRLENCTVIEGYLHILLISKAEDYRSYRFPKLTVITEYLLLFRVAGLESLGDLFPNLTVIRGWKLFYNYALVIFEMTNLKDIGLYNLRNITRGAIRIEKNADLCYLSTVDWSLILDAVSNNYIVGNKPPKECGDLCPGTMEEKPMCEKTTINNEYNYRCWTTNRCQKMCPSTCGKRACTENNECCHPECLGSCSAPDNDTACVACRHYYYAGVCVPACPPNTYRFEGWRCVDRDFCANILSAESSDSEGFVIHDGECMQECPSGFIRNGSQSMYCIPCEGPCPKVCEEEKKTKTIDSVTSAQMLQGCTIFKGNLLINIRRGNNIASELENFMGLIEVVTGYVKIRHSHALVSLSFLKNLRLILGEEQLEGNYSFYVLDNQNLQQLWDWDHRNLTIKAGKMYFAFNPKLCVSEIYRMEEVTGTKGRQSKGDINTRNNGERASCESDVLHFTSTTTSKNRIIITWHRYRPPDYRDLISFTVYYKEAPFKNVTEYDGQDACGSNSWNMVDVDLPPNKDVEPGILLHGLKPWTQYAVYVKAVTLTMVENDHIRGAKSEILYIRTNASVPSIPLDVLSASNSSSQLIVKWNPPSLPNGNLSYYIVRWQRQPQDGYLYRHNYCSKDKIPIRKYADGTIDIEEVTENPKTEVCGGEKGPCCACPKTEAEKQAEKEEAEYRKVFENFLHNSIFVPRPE
Sequence of Insulin-like growth factor 1 receptor (Homo sapiens) (P08069 741-1367 limits assumed): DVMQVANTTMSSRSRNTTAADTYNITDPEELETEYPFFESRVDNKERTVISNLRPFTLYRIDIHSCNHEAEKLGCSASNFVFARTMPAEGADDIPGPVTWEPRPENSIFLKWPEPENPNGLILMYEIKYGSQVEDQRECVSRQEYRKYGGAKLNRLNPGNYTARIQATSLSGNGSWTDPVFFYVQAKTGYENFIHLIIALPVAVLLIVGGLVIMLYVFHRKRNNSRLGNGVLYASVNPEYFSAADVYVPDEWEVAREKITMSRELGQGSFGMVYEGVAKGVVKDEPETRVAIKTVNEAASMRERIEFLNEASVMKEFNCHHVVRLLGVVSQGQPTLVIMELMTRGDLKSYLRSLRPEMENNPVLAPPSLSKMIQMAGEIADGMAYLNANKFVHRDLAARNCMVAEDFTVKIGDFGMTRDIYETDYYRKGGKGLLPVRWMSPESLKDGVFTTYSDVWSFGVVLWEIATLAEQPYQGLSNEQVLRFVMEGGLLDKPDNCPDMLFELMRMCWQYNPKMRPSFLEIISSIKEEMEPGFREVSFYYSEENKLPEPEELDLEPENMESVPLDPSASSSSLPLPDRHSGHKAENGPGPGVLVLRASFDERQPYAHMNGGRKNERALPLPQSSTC
Sequence of TRAF2 and NCK-interacting protein kinase (Homo sapiens) (Q9UKE5 whole entry, looked up): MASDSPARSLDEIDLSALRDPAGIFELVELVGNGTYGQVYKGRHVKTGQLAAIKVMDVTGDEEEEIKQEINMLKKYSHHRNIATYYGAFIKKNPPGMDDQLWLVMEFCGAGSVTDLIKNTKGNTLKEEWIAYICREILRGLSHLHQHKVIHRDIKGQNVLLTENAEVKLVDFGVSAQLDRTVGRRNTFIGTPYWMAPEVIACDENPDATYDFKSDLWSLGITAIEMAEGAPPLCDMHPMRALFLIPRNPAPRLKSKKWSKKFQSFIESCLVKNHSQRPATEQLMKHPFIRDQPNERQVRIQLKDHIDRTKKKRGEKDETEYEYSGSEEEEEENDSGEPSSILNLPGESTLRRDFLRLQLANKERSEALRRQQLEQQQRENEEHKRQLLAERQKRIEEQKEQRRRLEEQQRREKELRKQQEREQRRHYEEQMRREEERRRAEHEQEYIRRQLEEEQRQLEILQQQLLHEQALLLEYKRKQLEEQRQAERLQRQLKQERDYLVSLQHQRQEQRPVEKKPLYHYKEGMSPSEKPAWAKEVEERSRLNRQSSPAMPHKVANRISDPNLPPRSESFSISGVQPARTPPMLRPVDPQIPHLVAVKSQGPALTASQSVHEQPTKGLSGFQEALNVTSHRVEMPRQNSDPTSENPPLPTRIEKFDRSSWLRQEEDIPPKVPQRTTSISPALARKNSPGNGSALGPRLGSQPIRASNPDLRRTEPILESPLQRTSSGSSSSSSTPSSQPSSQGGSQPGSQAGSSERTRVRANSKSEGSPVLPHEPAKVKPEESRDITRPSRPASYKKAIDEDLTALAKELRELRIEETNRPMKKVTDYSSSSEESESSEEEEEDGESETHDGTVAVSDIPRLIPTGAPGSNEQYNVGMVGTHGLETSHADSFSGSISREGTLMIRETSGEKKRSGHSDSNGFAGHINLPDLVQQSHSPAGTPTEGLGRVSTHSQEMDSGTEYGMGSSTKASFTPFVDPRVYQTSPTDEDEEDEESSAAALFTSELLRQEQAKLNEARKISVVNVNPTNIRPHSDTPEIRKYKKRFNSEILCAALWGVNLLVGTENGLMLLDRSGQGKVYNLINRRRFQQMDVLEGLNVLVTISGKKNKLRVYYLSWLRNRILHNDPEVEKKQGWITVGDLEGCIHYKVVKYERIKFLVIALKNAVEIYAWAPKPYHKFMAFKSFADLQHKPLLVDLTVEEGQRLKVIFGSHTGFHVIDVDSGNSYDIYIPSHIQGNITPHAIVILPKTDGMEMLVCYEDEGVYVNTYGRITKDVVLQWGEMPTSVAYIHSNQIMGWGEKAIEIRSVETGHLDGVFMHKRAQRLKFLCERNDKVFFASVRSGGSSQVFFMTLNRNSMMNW
Sequence of Tyrosine-protein kinase BTK (Homo sapiens) (Q06187 whole entry): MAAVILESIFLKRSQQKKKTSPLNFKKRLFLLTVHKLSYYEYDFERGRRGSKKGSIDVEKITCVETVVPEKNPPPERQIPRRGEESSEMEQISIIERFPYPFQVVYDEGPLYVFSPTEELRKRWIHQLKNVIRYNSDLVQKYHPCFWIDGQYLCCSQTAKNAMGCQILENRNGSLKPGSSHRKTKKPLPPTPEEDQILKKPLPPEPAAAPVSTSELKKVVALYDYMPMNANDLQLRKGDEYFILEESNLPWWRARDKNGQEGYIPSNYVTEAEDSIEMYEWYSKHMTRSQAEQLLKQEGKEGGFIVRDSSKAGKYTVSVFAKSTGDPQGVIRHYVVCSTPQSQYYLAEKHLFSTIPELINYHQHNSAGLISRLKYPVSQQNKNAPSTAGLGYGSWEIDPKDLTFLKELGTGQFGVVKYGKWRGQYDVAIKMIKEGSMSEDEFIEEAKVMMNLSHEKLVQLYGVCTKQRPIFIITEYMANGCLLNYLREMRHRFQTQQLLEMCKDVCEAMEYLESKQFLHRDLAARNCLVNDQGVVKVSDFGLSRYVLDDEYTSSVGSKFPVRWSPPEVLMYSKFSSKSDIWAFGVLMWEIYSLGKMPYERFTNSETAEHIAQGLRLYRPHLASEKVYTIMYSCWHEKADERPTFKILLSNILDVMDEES
Sequence of Platelet-derived growth factor receptor beta (Homo sapiens) (P09619 whole entry): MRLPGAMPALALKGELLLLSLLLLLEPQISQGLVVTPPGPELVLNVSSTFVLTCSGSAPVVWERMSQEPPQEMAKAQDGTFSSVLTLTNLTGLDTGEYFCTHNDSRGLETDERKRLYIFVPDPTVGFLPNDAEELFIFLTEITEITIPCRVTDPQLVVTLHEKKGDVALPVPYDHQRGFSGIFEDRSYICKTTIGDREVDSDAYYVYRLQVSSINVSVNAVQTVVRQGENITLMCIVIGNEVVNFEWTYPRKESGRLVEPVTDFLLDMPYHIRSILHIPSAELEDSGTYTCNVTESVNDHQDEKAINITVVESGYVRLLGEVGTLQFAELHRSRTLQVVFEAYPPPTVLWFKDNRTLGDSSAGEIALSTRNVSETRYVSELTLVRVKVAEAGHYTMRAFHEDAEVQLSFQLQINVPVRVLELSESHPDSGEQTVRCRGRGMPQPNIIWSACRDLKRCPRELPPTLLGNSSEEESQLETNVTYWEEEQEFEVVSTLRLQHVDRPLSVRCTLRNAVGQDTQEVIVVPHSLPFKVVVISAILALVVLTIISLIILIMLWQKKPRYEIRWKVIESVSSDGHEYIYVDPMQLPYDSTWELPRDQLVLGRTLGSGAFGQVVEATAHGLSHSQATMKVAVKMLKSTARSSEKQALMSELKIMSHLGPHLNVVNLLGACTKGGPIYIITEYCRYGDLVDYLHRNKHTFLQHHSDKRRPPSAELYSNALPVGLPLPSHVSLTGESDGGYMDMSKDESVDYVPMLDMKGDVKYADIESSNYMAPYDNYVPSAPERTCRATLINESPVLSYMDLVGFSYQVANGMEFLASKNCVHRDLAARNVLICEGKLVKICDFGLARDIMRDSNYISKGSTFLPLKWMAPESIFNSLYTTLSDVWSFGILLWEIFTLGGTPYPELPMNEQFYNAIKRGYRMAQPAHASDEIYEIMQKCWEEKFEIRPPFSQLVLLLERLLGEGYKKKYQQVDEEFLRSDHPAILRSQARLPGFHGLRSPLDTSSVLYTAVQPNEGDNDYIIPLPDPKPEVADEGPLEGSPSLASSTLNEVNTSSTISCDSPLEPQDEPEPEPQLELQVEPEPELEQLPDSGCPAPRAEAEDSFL

| SMILES | IC50 [1] [µM] | IC50 [2] [µM] | further results |
| --- | --- | --- | --- |
| COc1ccc(CNC(=O)C(NC(=O)CNC(=O)OCc2ccccc2)C2CCCCC2)cc1 (racemic) | 50 | 40 | – |
| CCCCCCCCCC(C(=O)NCc1ccc(OC)cc1)N(C)C(=O)CNC(=O)OCc1ccccc1 (racemic) | 30 | 30 | – |
| CCCCCCCC(NC(=O)CNC(=O)OCc1ccccc1)C(=O)NCc1ccccc1 (racemic) | 38 | 33 | – |
| CCCCCCCC(NC(=O)CNC(=O)OCc1ccccc1)C(=O)NC1CCCCC1 (racemic) | 40 | 30 | – |
| CCCCCCCC(NC(=O)CNC(=O)OCc1ccccc1)C(=O)NCc1ccc(OC)cc1OC (racemic) | 50 | 40 | – |
| COc1ccc(CNC(=O)C(CCCCCNC(=O)OC(C)(C)C)NC(=O)CNC(=O)OCc2ccccc2)cc1 (racemic) | > 100 | > 100 | – |
| CCCCCCCCCC(NC(=O)[C@H](Cc1ccccc1)NC(=O)OCc1ccccc1)C(=O)NCc1ccc(OC)cc1 (mixture of isomers) | > 200 | 68 | – |
| COc1ccc(CNC(=O)C(Cc2ccc(OC)cc2)NC(=O)CNC(=O)OCc2ccccc2)cc1 (racemic) | > 100 | > 100 | – |
| COc1ccc(CNC(=O)C(Cc2ccccc2)NC(=O)CNC(=O)OCc2ccccc2)cc1 (racemic) | > 100 | > 100 | – |
| CCCCCCCCCC(NC(=O)CNC(=O)OCc1ccccc1)C(=O)NCCc1ccccc1 (racemic) | – | – | inhibition [3]: inactive; inhibition [4]: inactive; inhibition [5]: Active; inhibition [6]: inactive; inhibition [7]: inactive; inhibition [8]: 90%; inhibition [9]: inactive; inhibition [10]: inactive; inhibition [11]: inactive; inhibition [12]: Dose-dependent effect; inhibition [13]: inactive; inhibition [14]: inactive; inhibition [15]: inactive; inhibition [16]: inactive; inhibition [17]: inactive; inhibition [18]: inactive; inhibition [19]: Active; inhibition [20]: inactive |
| CCCCCCCCC[C@H](NC(=O)CNC(=O)OCc1ccccc1)C(=O)NCc1ccc(OC)cc1 | – | – | inhibition [21]: Active |
| CCCCCCCCCC(NC(=O)[C@H](CC(C)C)NC(=O)OCc1ccccc1)C(=O)NCc1ccc(OC)cc1 (mixture of isomers) | > 200 | 50 | – |
| CCCCCCCC(NC(=O)CNC(=O)OCc1ccccc1)C(=O)NCCc1ccccc1 (racemic) | 33 | 20 | – |
| CCCCCCCCC[C@@H](NC(=O)CNC(=O)OCc1ccccc1)C(=O)NCc1ccc(OC)cc1 | – | – | inhibition [21]: Active |
| CCCCCCCC(NC(=O)CNC(=O)OCc1ccccc1)C(=O)NCc1ccc(OC)cc1 (racemic) | 40 | 40 | – |
| CCCCCCCCCC(NC(=O)CNC(=O)OCc1ccccc1)C(=O)NCc1ccc(OC)cc1 (racemic) | 55 | 19 | inhibition [21]: Dose-dependent effect |
| CCCCCCCCCC(NC(=O)[C@H](C)NC(=O)OCc1ccccc1)C(=O)NCc1ccc(OC)cc1 (mixture of isomers) | 150 | 55 | – |
| COc1ccc(CNC(=O)C(CC(C)C)NC(=O)CNC(=O)OCc2ccccc2)cc1 (racemic) | > 100 | > 100 | – |
